Source: PubChem BioAssay
KCNK3 inh – human KCNK3 channel inhibitors, primary screen, CHO cells, FluxOR thallium flux, B-score; actives 0.84% (n = 340,000); B-score at 10 µM; FluxOR fluorescence; active compounds read low;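 active = B-score under library mean minus 4 SD, starting fluorescence ratio at most library mean plus 5 SD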;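 note: more negative B-score means stronger inhibition of thallium flux through KCNK3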
KCNQ1 act – potentiators or activators of KCNQ1 channel, primary screen, cell-based, thallium flux, high-throughput; actives 0.35% (n = 310,000); B-score at 10 µM; CHO-K1 KCNQ1, thallium flux FluxOR fluorescence; active compounds read high;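 active = fluorescence ratio B-score, a plate-corrected score, at least three library SD, with initial intensity B-score within 5 SD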
Target sequence (P51787 whole entry, looked up): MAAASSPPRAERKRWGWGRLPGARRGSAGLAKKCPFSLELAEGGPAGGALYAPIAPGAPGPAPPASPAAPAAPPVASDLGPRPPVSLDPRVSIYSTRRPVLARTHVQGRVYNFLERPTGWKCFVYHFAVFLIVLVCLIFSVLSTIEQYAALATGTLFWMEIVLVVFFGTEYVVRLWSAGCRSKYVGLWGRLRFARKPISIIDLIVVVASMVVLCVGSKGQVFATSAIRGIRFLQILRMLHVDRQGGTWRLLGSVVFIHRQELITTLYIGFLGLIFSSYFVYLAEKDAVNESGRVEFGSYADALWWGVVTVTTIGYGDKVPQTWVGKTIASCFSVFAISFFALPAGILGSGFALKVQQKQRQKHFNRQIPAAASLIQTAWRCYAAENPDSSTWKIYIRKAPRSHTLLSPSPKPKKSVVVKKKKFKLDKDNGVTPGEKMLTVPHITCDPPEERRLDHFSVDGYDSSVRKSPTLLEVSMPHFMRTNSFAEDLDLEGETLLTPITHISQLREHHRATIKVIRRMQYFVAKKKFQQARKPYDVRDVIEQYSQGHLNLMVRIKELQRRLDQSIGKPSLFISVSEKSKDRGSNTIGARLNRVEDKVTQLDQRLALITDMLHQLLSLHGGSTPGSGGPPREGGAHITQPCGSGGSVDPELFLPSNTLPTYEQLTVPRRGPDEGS
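Assay system: CHO-K1 cells stably expressing KCNQ1; Medium: assay buffer with matched DMSO; Also added: K+/Tl+ depolarizing stimulus; Dosing: single dose; Timing: dye 90 min, compound 20 min, room temperature; Measured by: kinetic FluxOR thallium fluorescence, 10-s 1-Hz baseline, 110-s post-stimulus read; Read-out: peak-minus-minimum fluorescence over initial fluorescence, negative-control normalized, B-scored.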
Kir21 inh – inhibitors of mouse Kir2.1 inward-rectifier potassium channel; Inward rectifier potassium channel 2 (Mus musculus), P35561; HEK293-Kir2.1, FluxOR thallium flux fluorescence; active compounds read low; B-score at 10 µM; actives 0.85% (n = 310,000);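 active = fluorescence ratio B-score at or below minus 3 SD of library scores, with starting-brightness B-score within 2 SD, cut at about -4.2 in these data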;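 note: channel flux triggered by added potassium and thallium sulfate stimulus; B-score of peak minus minimum fluorescence over baseline after thallium stimulus; more negative B-score means stronger Kir2.1 block with less thallium influx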
KCNK9 block – KCNK9 potassium channel inhibitors, primary screen, HEK293 cells, thallium flux | FluxOR thallium flux fluorescence; active compounds read low | B-score at 10 µM | actives 1.2% (n = 310,000) | AID 488922, 2010;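 active = ratio B-score over 3 SD below the library mean, with starting fluorescence within 5 SD of its mean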;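 note: negative B-score means less thallium flux so channel inhibition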
hERG rescue – hERG rescue from dofetilide block, primary screen, cell-based, CHO-hERG, FluxOR thallium flux, dofetilide IC70 | Voltage-gated inwardly rectifying potassium channel KCNH2 (Homo sapiens), Q12809 | activation (rescue from dofetilide block), less the hit threshold, % at 10 µM | actives 0.51% (n = 310,000) | dofetilide IC70 present | AID 1511, 2009;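 active = activation above the mean of controls blocked by dofetilide plus 5 SD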;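 note: thallium influx through hERG after potassium depolarization seen as dye fluorescence rise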
KCNQ1 block – inhibitors of human KCNQ1 channel, primary screen, cell-based, thallium flux, high-throughput. Potassium voltage-gated channel subfamily KQT member 1 (Homo sapiens), P51787. CHO-K1 KCNQ1, FluxOR thallium flux fluorescence; active compounds read high. B-score at 10 µM. actives 1.3% (n = 310,000). AID 2642, 2010;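 active = compounds whose thallium flux B-score, printed positive for inhibition, exceeds three library SD while starting fluorescence stays within three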;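 note: channel opened by potassium depolarization with thallium stimulus after 20 min compound exposure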
KCNQ1 block val – KCNQ1 potassium channel inhibitors, confirmation, cell-based, Tl flux, duplicate; shares compounds with KCNQ1 block; KCNQ1 cell line, FluxOR thallium flux fluorescence; inhibition, % at 10 µM; actives 93% (n = 1,600);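 active = primary screen active, with duplicate mean exceeding buffer control mean plus 3 SD of buffer wells, cut at about 28% in these data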;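 note: 0% = buffer control ratio and 100% = XE991 inhibitor control ratio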
CHO Tl flux – thallium flux effects in parental CHO cells, counter-screen for KCNQ1 inhibitor project, cell-based, Tl flux; parental CHO-K1, FluxOR thallium flux fluorescence ratio; active compounds read low; zero means no signal rise above baseline; fluorescence ratio (Tl flux) at 10 µM; shares compounds with KCNQ1 block; actives 21% (n = 1,600);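 active = mean of duplicate thallium-flux fluorescence ratios in parental host cells more than 5 SD below the buffer control mean, cut at about 0.38 in these data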;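 note: ratio is peak minus minimum fluorescence divided by baseline fluorescence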
KCNQ1 APC inh – KCNQ1 channel inhibitors, confirmation, orthogonal assay, cell-based, automated electrophysiology; shares compounds with KCNQ1 block; KCNQ1-CHO cells, automated patch clamp current; calls only at 10 µM; actives 20% (n = 490); AID 624120, 2012;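 active = KCNQ1 current drop exceeding 3 SD of negative control wells, seen in both duplicate runs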;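 note: steady state current during a 2 s step from -80 to +40 mV; negative values mean current inhibition and positive values mean potentiation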
KCNQ2 spec – KCNQ2 channel inhibition, selectivity assay for KCNQ1 inhibitor project, cell-based. inhibition, % at 10 µM. KCNQ2 cells, FluxOR thallium flux fluorescence. AID 651746, 2012. actives 71% (n = 1,600). shares compounds with KCNQ1 block;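 active = mean percent inhibition of the KCNQ2 thallium signal more than 5 SD above the buffer-only control wells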;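 note: KCNQ2 expressed in CHO cells; 0% = buffer control wells and 100% = XE-991 inhibitor control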
KCNQ1 KCNE1 spec – KCNQ1/KCNE1 channel inhibition, selectivity assay for KCNQ1 inhibitor project, CHO-K1 cells, thallium flux, FluxOR; actives 77% (n = 1,600); inhibition, % at 10 µM; FluxOR thallium flux fluorescence; shares compounds with KCNQ1 block;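 active = mean percent inhibition of duplicate wells above the buffer-only control mean plus 3 SD of those controls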;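 note: 0% = buffer only wells and 100% = XE-991 inhibitor control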
Numbers without * were called inactive; i = inactive; / = no result shown; + = active, no number. The list is not random: actives were taken first. Their share in the collection is about 3.7%.

SMILES	KCNK3 inh	KCNQ1 act	Kir21 inh	KCNK9 block	hERG rescue	KCNQ1 block	KCNQ1 block val	CHO Tl flux	KCNQ2 spec	KCNQ1 KCNE1 spec	others
N#C/C(=C\c1coc2ccc(O)cc2c1=O)C(=O)Nc1nc2ccccc2s1	i	i	-14	i	-25	26*	+	0.13*	i	i
Cc1ccc(S(=O)(=O)c2c(N)n(CCC(C)C)c3nc4ccccc4nc23)cc1	i	i	1.6	i	-12	15*	75*	0.42	i	97%*
COc1ccc(NS(=O)(=O)c2cccc(C(=O)NN=Cc3cc(Br)c(O)c(Br)c3)c2)cc1	i	/	/	/	/	/	/	/	/	/
CCn1ncc(Br)c1C(=O)Nc1ccccc1C(=O)OC	i	i	0.21	i	-24	i	/	/	/	/
Cc1cc(S(=O)(=O)N2CCN(c3ccccc3C)CC2)ccc1F	-9.8*	i	-0.05	i	-11	11*	168*	0.35*	i	i
CC(C)c1ccc(-c2cc(C(=O)N3CCOCC3)c3cc(Br)ccc3n2)cc1	i	i	-0.56	i	-12	6*	40*	0.43	131%*	i
Oc1ccc(-c2n[nH]c(C(F)(F)F)c2-c2ccccc2)c(O)c1	i	i	-2.5	i	-20	8*	156*	0.37*	i	182%*
O=C(c1ccc(NC(=S)Nc2ccc(Cl)c(Cl)c2)cc1)N1CCCC1	i	i	-0.88	i	-15	9*	36*	0.5	i	i
COc1cccc(CSc2nnc(C(F)(F)F)n2Cc2ccc(F)cc2)c1	i	i	-4	i	-10	i	/	/	/	/
CCN(C(=O)CN1C(=O)/C(=C/c2ccccc2)SC1=S)C1CCS(=O)(=O)C1 (configuration not stated)	i	i	0.08	i	-9	i	/	/	/	/
Cc1ccccc1S(=O)(=O)Nc1nc2ccccc2nc1N1CCc2ccccc2C1	i	i	-0.63	i	-18	7*	84*	0.39	92%*	122%*
S=C(Nc1cccc(Cl)c1)NC1CCCCC1	i	i	-0.61	i	-12	8*	50*	0.55	60%*	62%*
COc1ccc(-c2csc(N(CCCN(C)C)C(=O)c3ccccc3C)n2)cc1	i	i	-0.19	i	-6	i	/	/	/	/
Cc1ccc(N=Nc2c(N)[nH]n3c(=O)cc(-c4ccccc4)nc23)cc1	i	i	1	i	-11	9*	46*	0.48	i	87%*
